Source: ChEMBL document CHEMBL2146390, “Identification of Hydroxybenzoic Acids as Selective Lactate Receptor (GPR81) Agonists with Antilipolytic Effects” (ACS Med Chem Lett, 2012)
Calls of active or inactive are those of the source. The rule behind the calls is not given here.

Key:
[1] = target: Hydroxycarboxylic acid receptor 1 (Homo sapiens, UniProt Q9BXC0); experiment: Agonist activity at human recombinant GPR81 transfected in african green monkey COS-7 cells after 20 mins by [35S]GTPgammaS binding assay; format: functional, cell-based
Chain of Hydroxycarboxylic acid receptor 1 (Homo sapiens, UniProt Q9BXC0) (Q9BXC0 whole entry): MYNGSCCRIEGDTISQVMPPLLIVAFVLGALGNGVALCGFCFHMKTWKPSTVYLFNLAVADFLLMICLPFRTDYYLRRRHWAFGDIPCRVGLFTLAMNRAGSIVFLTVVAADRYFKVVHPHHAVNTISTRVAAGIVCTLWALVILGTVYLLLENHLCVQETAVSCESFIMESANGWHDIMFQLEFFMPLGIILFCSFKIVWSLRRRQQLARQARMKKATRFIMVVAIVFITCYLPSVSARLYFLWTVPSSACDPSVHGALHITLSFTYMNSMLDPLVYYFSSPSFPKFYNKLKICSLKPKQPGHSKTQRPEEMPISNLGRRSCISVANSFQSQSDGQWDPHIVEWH
Procedure, shortened: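 hGPR81 agonism measured by GTPγS binding, run as in an earlier cited report; EC50 values are the mean of at least two determinations with standard deviation.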

[2] = AUC (0 to infinity) in C57B16/J mouse at 30 mg/kg, po; format: ADME, organism-based; parameters: dose 30 mg/kg, route oral, time infinity; conditions: plasma
Procedure, shortened: (§1)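 Mice received single oral doses of 30 or 100 mg/kg. Exposure was followed over time to derive tmax, AUCinf, Cmax (ng/mL, converted to μM) and t1/2.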

Protein Gpr81 = target: T1, Protein Gpr81 (Rattus norvegicus, UniProt G3V906); experiment: Agonist activity at rat GPR81; format: functional
T1 sequence (G3V906 whole entry): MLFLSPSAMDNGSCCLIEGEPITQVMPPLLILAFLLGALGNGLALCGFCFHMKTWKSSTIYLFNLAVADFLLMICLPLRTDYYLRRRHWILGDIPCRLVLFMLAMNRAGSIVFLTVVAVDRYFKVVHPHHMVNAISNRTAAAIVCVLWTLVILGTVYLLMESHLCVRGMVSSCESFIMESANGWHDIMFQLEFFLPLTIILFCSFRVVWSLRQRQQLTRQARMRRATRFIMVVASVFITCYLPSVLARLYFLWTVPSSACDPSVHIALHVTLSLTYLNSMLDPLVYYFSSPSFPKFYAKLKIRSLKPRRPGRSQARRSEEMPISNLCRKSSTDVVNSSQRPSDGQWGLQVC

Mus musculus [3] = experiment: Antilipolytic activity in DIO C57B16/J mouse assessed as reduction in nonesterified free fatty acid cholesterol level at 100 mg/kg, po after 30 mins by enzymatic assay; format: functional, organism-based; parameters: dose 100 mg/kg
Procedure, shortened: (§2)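 Acute oral dosing at 30, 100 or 300 mg/kg in C57Bl6/J mice fed high-fat chow for 10 weeks (DIO) and fasted overnight. Nonesterified free fatty acid cholesterol (NEFAc) served as the lipolysis marker. Niacin 30 was a reference arm, and groups were compared with vehicle (P < 0.05, P < 0.01).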

[4] = target: G-protein coupled receptor 81 (Canis lupus familiaris, UniProt B9UM26); experiment: Agonist activity at dog GPR81; format: functional
Chain of G-protein coupled receptor 81 (Canis lupus familiaris, UniProt B9UM26) (B9UM26 whole entry): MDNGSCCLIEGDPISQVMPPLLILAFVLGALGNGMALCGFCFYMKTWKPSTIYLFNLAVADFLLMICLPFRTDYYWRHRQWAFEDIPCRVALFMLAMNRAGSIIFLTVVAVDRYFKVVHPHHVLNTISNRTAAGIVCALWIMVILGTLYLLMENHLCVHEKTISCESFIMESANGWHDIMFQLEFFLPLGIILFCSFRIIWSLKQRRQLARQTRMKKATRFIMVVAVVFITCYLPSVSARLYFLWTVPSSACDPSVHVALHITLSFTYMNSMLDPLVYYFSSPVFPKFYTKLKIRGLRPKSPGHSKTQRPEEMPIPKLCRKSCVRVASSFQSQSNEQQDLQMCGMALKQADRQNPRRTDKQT

[5] = Half life in C57B16/J mouse at 30 mg/kg, po; format: ADME, organism-based; parameters: dose 30 mg/kg, route oral; conditions: in vivo; procedure, shortened: as §1
[6] = AUC (0 to infinity) in C57B16/J mouse at 100 mg/kg, po; format: ADME, organism-based; parameters: time infinity, dose 100 mg/kg, route oral; conditions: plasma; procedure, shortened: as §1
[7] = Cmax in C57B16/J mouse at 100 mg/kg, po; format: ADME, organism-based; parameters: dose 100 mg/kg, route oral; conditions: in vivo; procedure, shortened: as §1
[8] = Tmax in C57B16/J mouse at 30 mg/kg, po; format: ADME, organism-based; parameters: dose 30 mg/kg, route oral; conditions: in vivo; procedure, shortened: as §1
[9] = target: T2, Hydroxycarboxylic acid receptor 1 (Mus musculus, UniProt Q8C131); experiment: Agonist activity at mouse GPR81; format: functional
T2 sequence (Q8C131 whole entry): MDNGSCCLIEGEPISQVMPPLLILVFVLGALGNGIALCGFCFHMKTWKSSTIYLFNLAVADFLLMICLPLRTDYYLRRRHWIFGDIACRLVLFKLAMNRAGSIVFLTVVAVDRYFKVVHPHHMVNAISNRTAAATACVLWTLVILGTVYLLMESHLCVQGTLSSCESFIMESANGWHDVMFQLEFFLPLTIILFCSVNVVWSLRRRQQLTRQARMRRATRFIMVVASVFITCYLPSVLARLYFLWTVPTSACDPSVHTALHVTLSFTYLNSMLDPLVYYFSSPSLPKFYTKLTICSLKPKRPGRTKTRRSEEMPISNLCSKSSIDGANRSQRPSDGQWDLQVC

Mus musculus [10] = experiment: Antilipolytic activity in DIO C57B16/J mouse assessed as reduction in nonesterified free fatty acid cholesterol level at 30 mg/kg, po after 30 mins by enzymatic assay; format: functional, organism-based; parameters: dose 30 mg/kg; procedure, shortened: as §2
[11] = Half life in C57B16/J mouse at 100 mg/kg, po; format: ADME, organism-based; parameters: dose 100 mg/kg, route oral; conditions: in vivo; procedure, shortened: as §1
Mus musculus [12] = experiment: Antilipolytic activity in DIO C57B16/J mouse assessed as reduction in nonesterified free fatty acid cholesterol level at 300 mg/kg, po after 30 mins by enzymatic assay; format: functional, organism-based; parameters: dose 300 mg/kg; procedure, shortened: as §2
[13] = Tmax in C57B16/J mouse at 100 mg/kg, po; format: ADME, organism-based; parameters: dose 100 mg/kg, route oral; conditions: in vivo; procedure, shortened: as §1
[14] = Cmax in C57B16/J mouse at 30 mg/kg, po; format: ADME, organism-based; parameters: dose 30 mg/kg, route oral; conditions: in vivo; procedure, shortened: as §1
[15] = target: G-protein coupled receptor 81 (Macaca mulatta, UniProt B9UM29); experiment: Agonist activity at monkey GPR81; format: functional
Chain of G-protein coupled receptor 81 (Macaca mulatta, UniProt B9UM29) (B9UM29 whole entry): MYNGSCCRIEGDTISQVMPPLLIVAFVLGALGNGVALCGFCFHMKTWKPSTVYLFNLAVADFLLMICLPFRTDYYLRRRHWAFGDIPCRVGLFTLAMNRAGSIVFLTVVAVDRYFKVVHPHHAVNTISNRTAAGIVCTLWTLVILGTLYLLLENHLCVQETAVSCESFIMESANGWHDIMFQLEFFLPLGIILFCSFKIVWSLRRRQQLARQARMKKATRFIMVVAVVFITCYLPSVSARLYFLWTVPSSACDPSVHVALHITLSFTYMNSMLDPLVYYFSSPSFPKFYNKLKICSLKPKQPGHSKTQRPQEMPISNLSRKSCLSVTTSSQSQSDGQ

[16] = Agonist activity at hamster GPR81; format: functional, Cricetinae

EC50 [1] | Structure (SMILES) | other results
> 1000 µM | N#Cc1cc(O)cc(C(=O)O)c1 | 
42 µM | Cc1cc(O)cc(C(=O)O)c1 | 
377 µM | O=C(O)c1cc(O)cc(O)c1 [3,5-DIHYDROXYBENZOIC ACID] | 
38 µM | O=C(O)c1cc(O)cc(F)c1 | 
16 µM | O=C(O)c1cc(O)cc(Cl)c1 | AUC(0-inf) [2]: 9360 ng·h/mL; EC50 (Protein Gpr81): 7 µM; Activity (Mus musculus [3]): Active; EC50 [4]: 67 µM; half-life [5]: 88.2 min; AUC(0-inf) [6]: 51300 ng·h/mL; Cmax [7]: 342 µM; Tmax [8]: 30 min; EC50 [9]: 22 µM; Activity (Mus musculus [10]): Active; half-life [11]: 66 min; Activity (Mus musculus [12]): Active; Tmax [13]: 30 min; Cmax [14]: 67.2 µM; EC50 [15]: 17 µM; EC50 [16]: 27 µM
129 µM | O=C(O)c1cc(O)cc(Br)c1 | 

More lines, now with the values behind:

Structure (SMILES) | EC50 [1] | other results
Oc1cc(O)cc(-c2nnn[nH]2)c1 | > 1000 µM | 
COc1cc(O)cc(C(=O)O)c1 | > 1000 µM | 
OB(O)c1cccc(O)c1 | > 1000 µM | 
O=C(O)c1cc(O)c[n+]([O-])c1 | > 1000 µM | 
CC(C)(C)c1cc(O)cc(C(=O)O)c1 | > 1000 µM | 
O=C(O)c1cncc(O)c1 | > 1000 µM | 
O=C(O)c1cc(O)cc(C(F)(F)F)c1 | > 1000 µM | 
O=C(O)c1cccc(O)c1 [3-HYDROXYBENZOIC ACID] | 184 µM | 
O=C(O)c1cccnc1 |  | Activity (Mus musculus [10]): Active
CP(=O)(O)c1cc(O)cc(O)c1 | > 1000 µM | 
O=C(O)c1cc(O)cc(-c2ccccc2)c1 | > 1000 µM | 
O=P(O)(O)c1cc(O)cc(O)c1 | > 1000 µM | 
